Assays:
Integrin alpha-V/beta-5 = Integrin alpha-V/beta-5 (Homo sapiens, UniProt P06756+P18084); assay: Inhibition of vitronectin binding to Integrin alphaVbeta5 receptor (unknown origin) by competitive ELISA; type: protein-complex assay
[1] = molecular target: Integrin alpha-IIb/beta-3 (Homo sapiens, UniProt P05106+P08514); assay: Inhibition of fibrinogen binding to Integrin alpha2bbeta3 receptor (unknown origin) by competitive ELISA; type: protein-complex assay
Integrin alpha-5/beta-1 = Integrin alpha-5/beta-1 (Homo sapiens, UniProt P05556+P08648); assay: Inhibition of fibronectin binding to human Integrin alpha5beta1 receptor by competitive ELISA; type: protein-complex assay
In short: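 Plates coated overnight at 4 °C with 0.5 μg/mL fibronectin at pH 9.6, then blocked with 1% BSA in Tris buffer containing Ca, Mg and Mn. Soluble human α5β1 (1.0 μg/mL final) and inhibitor (0.00013−10 μM final) incubated 1 h at RT. Bound integrin detected with anti-CD49e and peroxidase secondary antibody, A450. Duplicates; IC50 taken as the inflection point of the inhibition curve.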

Integrin alpha-V/beta-6 = Integrin alpha-V/beta-6 (Homo sapiens, UniProt P06756+P18564); assay: Inhibition of latency-associated peptide binding to Integrin alphaVbeta6 receptor (unknown origin) by competitive ELISA; type: protein-complex assay
In short: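 LAP coated at 0.4 μg/mL; soluble αvβ6 at 0.25 μg/mL final, mixed with serially diluted inhibitor. Bound integrin detected with anti-human αv antibody (1:500), then peroxidase secondary antibody (2.0 μg/mL), A450. Blocking, washing and curve analysis as for the α5β1 ELISA; IC50 from the inflection point.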

Integrin alpha-V/beta-3 = Integrin alpha-V/beta-3 (Homo sapiens, UniProt P05106+P06756); assay: Inhibition of vitronectin binding to Integrin alphaVbeta3 receptor (unknown origin) by competitive ELISA; type: protein-complex assay
[2] = Induction of focal adhesions formation in rat REF52 cells plated on 68 nm nanopatterned surfaces assessed as axial ratio after 4 hrs post cells plating by immunofluorescence microscopy; type: functional
In short: (§1)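 REF52 rat embryonic fibroblasts (grown in DMEM with 10% FBS, 37 °C, 5% CO2) trypsinized and plated at 150 cells/mm2 in DMEM with 1% FBS on passivated gold nanopatterns (68 ± 9 nm spacing) functionalized with 25 μM peptide for 1 h. Fixed after 4 or 24 h, immunostained for paxillin, with phalloidin for actin and DAPI for nuclei, imaged at 63×.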

[3] = Induction of focal adhesions formation in rat REF52 cells plated on 68 nm nanopatterned surfaces assessed as focal adhesion total area/cell area ratio after 24 hrs post cells plating by immunofluorescence microscopy; type: functional; in short: as §1
[4] = Induction of focal adhesions formation in rat REF52 cells plated on 68 nm nanopatterned surfaces assessed as focal adhesion area after 4 hrs post cells plating by immunofluorescence microscopy; type: functional; in short: as §1
[5] = Induction of focal adhesions formation in rat REF52 cells plated on 68 nm nanopatterned surfaces assessed as focal adhesion area after 24 hrs post cells plating by immunofluorescence microscopy; type: functional; in short: as §1
[6] = Induction of focal adhesions formation in rat REF52 cells plated on 68 nm nanopatterned surfaces assessed as focal adhesion area width after 4 hrs post cells plating by immunofluorescence microscopy; type: functional; in short: as §1
[7] = Induction of focal adhesions formation in rat REF52 cells plated on 68 nm nanopatterned surfaces assessed as axial ratio after 24 hrs post cells plating by immunofluorescence microscopy; type: functional; in short: as §1
[8] = Induction of focal adhesions formation in rat REF52 cells plated on 68 nm nanopatterned surfaces assessed as focal adhesion total area/cell area ratio after 4 hrs post cells plating by immunofluorescence microscopy; type: functional; in short: as §1
[9] = Induction of focal adhesions formation in rat REF52 cells plated on 68 nm nanopatterned surfaces assessed as focal adhesion area length after 4 hrs post cells plating by immunofluorescence microscopy; type: functional; in short: as §1
[10] = Induction of focal adhesions formation in rat REF52 cells plated on 68 nm nanopatterned surfaces assessed as focal adhesion area length after 24 hrs post cells plating by immunofluorescence microscopy; type: functional; in short: as §1
[11] = Induction of focal adhesions formation in rat REF52 cells plated on 68 nm nanopatterned surfaces assessed as focal adhesion area width after 24 hrs post cells plating by immunofluorescence microscopy; type: functional; in short: as §1

| SMILES | IC50 (Integrin alpha-V/beta-5) [nM] | IC50 [1] [nM] | IC50 (Integrin alpha-5/beta-1) [nM] | IC50 (Integrin alpha-V/beta-6) [nM] | IC50 (Integrin alpha-V/beta-3) [nM] | other results |
| --- | --- | --- | --- | --- | --- | --- |
| N=C(N)NCCC[C@@H]1NC(=O)[C@H](CCCCN)NC(=O)[C@@H](Cc2ccccc2)NC(=O)[C@H](CC(=O)O)NC(=O)CNC1=O | 310 | > 10000 | 133 | 68 | – | – |
| Cc1ccnc(NCCCC(=O)NCC(=O)NC(CC(=O)O)c2ccc(-c3cccc4ccccc34)cc2)c1 (stereo unspecified) | > 10000 | > 10000 | 2810 | 4 | > 10000 | – |
| N=C(N)NCCC[C@@H]1NC(=O)[C@H](CCCCNC(=O)CCSCCOCCOCCOCCOCCOCCOCCO)NC(=O)[C@@H](Cc2ccccc2)NC(=O)[C@H](CC(=O)O)NC(=O)CNC1=O | – | – | 197 | – | 13.6 | Ratio [2]: 3.24; Ratio [3]: 0.076; Activity [4]: 3.4 um2; Activity [5]: 4.12 um2; Activity [6]: 1.25 um; Ratio [7]: 3.42; Ratio [8]: 0.093; Activity [9]: 3.78 um; Activity [10]: 4.17 um; Activity [11]: 1.31 um |
| N=C(N)NCCC[C@@H]1NC(=O)CNC(=O)C[C@@H](C(=O)O)NC(=O)[C@@H](c2ccccc2)NC(=O)[C@@H](CCCCNC(=O)CCSCCOCCOCCOCCOCCOCCOCCO)NC1=O | – | – | 27 | – | > 10000 | Ratio [2]: 6.01; Ratio [3]: 0.079; Activity [4]: 1.24 um2; Activity [5]: 2.61 um2; Activity [6]: 0.51 um; Ratio [7]: 4.68; Ratio [8]: 0.07; Activity [9]: 2.92 um; Activity [10]: 3.94 um; Activity [11]: 0.9 um |
| NC(N)=NCCC[C@@H]1NC(=O)CNC(=O)C[C@@H](C(=O)O)NC(=O)[C@@H](c2ccccc2)NC(=O)[C@@H](Cc2c[nH]c3ccccc23)NC1=O | > 10000 | > 10000 | 5.5 | 92 | > 10000 | – |
| NC(N)=NCCC[C@@H]1NC(=O)CNC(=O)C[C@@H](C(=O)O)NC(=O)[C@@H](c2ccccc2)NC(=O)[C@H](Cc2c[nH]c3ccccc23)NC1=O | – | – | 72 | – | > 10000 | – |
| NC(N)=NCCC[C@@H]1NC(=O)CNC(=O)C[C@@H](C(=O)O)NC(=O)[C@@H](c2ccccc2)NC(=O)[C@@H](Cc2ccc(O)cc2)NC1=O | – | – | 8.7 | – | > 10000 | – |
| NC(N)=NCCC[C@@H]1NC(=O)CNC(=O)C[C@@H](C(=O)O)NC(=O)[C@@H](c2ccccc2)NC(=O)[C@H](Cc2ccc(O)cc2)NC1=O | – | – | 39 | – | > 10000 | – |
| NC(N)=NCCC[C@@H]1NC(=O)CNC(=O)C[C@@H](C(=O)O)NC(=O)[C@@H](c2ccccc2)NC(=O)[C@H](CCC(=O)O)NC1=O | – | – | 92 | – | 3870 | – |
| NC(N)=NCCC[C@@H]1NC(=O)CNC(=O)C[C@@H](C(=O)O)NC(=O)[C@@H](c2ccccc2)NC(=O)[C@@H](CCC(=O)O)NC1=O | – | – | 11 | – | > 10000 | – |
| N=C(N)NCCC[C@@H]1NC(=O)CNC(=O)C[C@@H](C(=O)O)NC(=O)[C@@H](c2ccccc2)NC(=O)[C@@H](CCCCN)NC1=O | > 10000 | > 10000 | 8.7 | 19 | > 10000 | – |
| NCCCC[C@@H]1NC(=O)[C@H](CCCN=C(N)N)NC(=O)CNC(=O)C[C@@H](C(=O)O)NC(=O)[C@@H](c2ccccc2)NC1=O | > 10000 | > 10000 | 94 | 140 | 516 | – |
| N=C(N)NCCC[C@@H]1NC(=O)CNC(=O)C[C@@H](C(=O)O)NC(=O)[C@@H](c2ccccc2)NC(=O)[C@H]2CCCN2C1=O | – | – | 7 | – | > 10000 | – |
| NC(N)=NCCC[C@@H]1NC(=O)CNC(=O)C[C@@H](C(=O)O)NC(=O)[C@@H](c2ccccc2)NC(=O)[C@@H]2CCCN2C1=O | – | – | 111 | – | 675 | – |
| CC(C)[C@H]1NC(=O)[C@H](CCCN=C(N)N)NC(=O)CNC(=O)C[C@@H](C(=O)O)NC(=O)[C@@H](c2ccccc2)NC1=O | – | – | 7.3 | – | > 10000 | – |
| CC(C)[C@@H]1NC(=O)[C@H](CCCN=C(N)N)NC(=O)CNC(=O)C[C@@H](C(=O)O)NC(=O)[C@@H](c2ccccc2)NC1=O | – | – | 115 | – | 576 | – |
| N=C(N)NCCC[C@@H]1NC(=O)CNC(=O)C[C@@H](C(=O)O)NC(=O)[C@@H](c2ccccc2)NC(=O)CNC1=O | > 10000 | > 10000 | 19 | 106 | > 1000 | – |

— ChEMBL document CHEMBL2331347, “Biselectivity of isoDGR peptides for fibronectin binding integrin subtypes α5β1 and αvβ6: conformational control through flanking amino acids” (J Med Chem, 2013)
